From ChEMBL document CHEMBL1153433, “Design and synthesis of 2-amino-4-methylpyridine analogues as inhibitors for inducible nitric oxide synthase and in vivo evaluation of [18F]6-(2-fluoropropyl)-4-methyl-pyridin-2-amine as a potential PET tracer for inducible nitric oxide synthase” (J Med Chem, 2009)

What was measured:
Lung [1] = assay: Biodistribution in C57BL/6N mouse lung at 50 uCi/110 uL, iv after 2 hrs; assay type: ADME, organism-based; conditions: in vivo
Summary of the method: (§1)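 Untreated (control) male C57BL/6N mice aged 6-8 weeks. HPLC-purified tracer, ~50 μCi in 10% ethanol/saline, given i.v. via the tail vein. Mice were sacrificed at 5 min, 30 min, 1 h and 2 h post-injection. Tissues were removed, weighed and gamma-counted against diluted injectate standards. Data are %ID/g, mean ± SD, n = 4.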

Lung [2] = assay: Biodistribution in LPS treated C57BL/6N mouse lung at 50 uCi/110 uL, iv administered 6 hrs […] LPS challenge measured after 2 hrs post drug dose; assay type: ADME, organism-based; conditions: in vivo
Summary of the method: (§2)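 Male C57BL/6N mice, 6-8 weeks; LPS (E. coli O127:B8) in PBS, 10 mg/kg i.v., given 6 h before tracer. HPLC-purified [18F]tracer ~50 μCi in 10% ethanol/saline i.v. via tail vein. Killed at 5 min, 30 min, 1 h or 2 h; tissues weighed and gamma-counted against diluted injectate standards. Reported as %ID/g, mean ± SD, n = 4.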

Brain [3] = assay: Biodistribution in C57BL/6N mouse brain at 50 uCi/110 uL, iv after 1 hr; assay type: ADME, organism-based; conditions: in vivo; summary of the method: as §1
Kidney [4] = assay: Biodistribution in C57BL/6N mouse kidney at 50 uCi/110 uL, iv after 5 mins; assay type: ADME, organism-based; conditions: in vivo; summary of the method: as §1
Liver [5] = assay: Biodistribution in C57BL/6N mouse liver at 50 uCi/110 uL, iv after 30 mins; assay type: ADME, organism-based; conditions: in vivo, 0.5 h; summary of the method: as §1
Blood [6] = assay: Biodistribution in LPS treated C57BL/6N mouse blood at 50 uCi/110 uL, iv administered 6 hrs […] LPS challenge measured after 5 mins post drug dose; assay type: ADME, organism-based; conditions: in vivo
Summary of the method: (§3)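 Male C57BL/6N mice aged 6-8 weeks received E. coli O127:B8 LPS in PBS, 10 mg/kg i.v., 6 h before tracer. Tracer ~50 μCi in 10% ethanol/saline, i.v. tail vein. Sacrifice was at 5 min, 30 min, 1 h or 2 h post-injection. Organs were weighed and gamma-counted with injectate standards. Data are %ID/g, mean ± SD, n = 4.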

Lung [7] = assay: Biodistribution in C57BL/6N mouse lung at 50 uCi/110 uL, iv after 5 mins; assay type: ADME, organism-based; conditions: in vivo; summary of the method: as §1
Liver [8] = assay: Biodistribution in LPS treated C57BL/6N mouse liver at 50 uCi/110 uL, iv administered 6 hrs […] LPS challenge measured after 2 hrs post drug dose; assay type: ADME, organism-based; conditions: in vivo; summary of the method: as §2
Blood [9] = assay: Biodistribution in C57BL/6N mouse blood at 50 uCi/110 uL, iv after 2 hrs; assay type: ADME, organism-based; conditions: in vivo; summary of the method: as §1
Heart [10] = assay: Biodistribution in C57BL/6N mouse heart at 50 uCi/110 uL, iv after 30 mins; assay type: ADME, organism-based; conditions: in vivo, 0.5 h; summary of the method: as §1
[11] = Metabolic stability in Sprague-Dawley rat plasma assessed as parent compound remaining at 400 uCi, iv after 30 mins by HPLC; assay type: ADME, organism-based; conditions: read-out: Stability
Summary of the method: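 Anesthetized male Sprague-Dawley rat given 400 μCi [18F]tracer in 10% ethanol/saline i.v. via tail vein. Blood drawn by cardiac puncture at 5 and 30 min. Plasma separated by centrifugation, treated with 3 equivalents of acetonitrile and centrifuged; supernatant filtered and analysed by HPLC. Samples kept on ice.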

Brain [12] = assay: Biodistribution in C57BL/6N mouse brain at 50 uCi/110 uL, iv after 2 hrs; assay type: ADME, organism-based; conditions: in vivo; summary of the method: as §1
Blood [13] = assay: Biodistribution in C57BL/6N mouse blood at 50 uCi/110 uL, iv after 5 mins; assay type: ADME, organism-based; conditions: in vivo; summary of the method: as §1
Heart [14] = assay: Biodistribution in LPS treated C57BL/6N mouse heart at 50 uCi/110 uL, iv administered 6 hrs […] LPS challenge measured after 1 hr post drug dose; assay type: ADME, organism-based; conditions: in vivo; summary of the method: as §3
Lung [15] = assay: Biodistribution in C57BL/6N mouse lung at 50 uCi/110 uL, iv after 1 hr; assay type: ADME, organism-based; conditions: in vivo; summary of the method: as §1
Brain [16] = assay: Biodistribution in LPS treated C57BL/6N mouse brain at 50 uCi/110 uL, iv administered 6 hrs […] LPS challenge measured after 2 hrs post drug dose; assay type: ADME, organism-based; conditions: in vivo; summary of the method: as §3
Brain [17] = assay: Biodistribution in C57BL/6N mouse brain at 50 uCi/110 uL, iv after 30 mins; assay type: ADME, organism-based; conditions: in vivo, 0.5 h; summary of the method: as §1
Muscle tissue [18] = assay: Biodistribution in LPS treated C57BL/6N mouse muscle at 50 uCi/110 uL, iv administered 6 hrs […] LPS challenge measured after 1 hr post drug dose; assay type: ADME, organism-based; conditions: in vivo; summary of the method: as §2
Bone [19] = assay: Biodistribution in LPS treated C57BL/6N mouse bone at 50 uCi/110 uL, iv administered 6 hrs […] LPS challenge measured after 5 mins post drug dose; assay type: ADME, organism-based, Bone element; conditions: in vivo; summary of the method: as §3
Bone [20] = assay: Biodistribution in C57BL/6N mouse bone at 50 uCi/110 uL, iv after 2 hrs; assay type: ADME, organism-based, Bone element; conditions: in vivo; summary of the method: as §1
Heart [21] = assay: Biodistribution in C57BL/6N mouse heart at 50 uCi/110 uL, iv after 2 hrs; assay type: ADME, organism-based; conditions: in vivo; summary of the method: as §1
Lung [22] = assay: Biodistribution in LPS treated C57BL/6N mouse lung at 50 uCi/110 uL, iv administered 6 hrs […] LPS challenge measured after 1 hr post drug dose; assay type: ADME, organism-based; conditions: in vivo; summary of the method: as §2
Kidney [23] = assay: Biodistribution in LPS treated C57BL/6N mouse kidney at 50 uCi/[…], iv administered […] measured after 5 mins post drug dose; assay type: ADME, organism-based; conditions: in vivo; summary of the method: as §2
Bone [24] = assay: Biodistribution in LPS treated C57BL/6N mouse bone at 50 uCi/110 uL, iv administered 6 hrs before LPS challenge measured after 1 hr post drug dose; assay type: ADME, organism-based, Bone element; conditions: in vivo, in the assay text read “6 hrs after LPS challenge” for “6 hrs before LPS challenge”; summary of the method: as §3
Mus musculus = assay: Biodistribution in LPS treated C57BL/6N mouse at 5 uCi, iv co-administered with nonselective NOS inhibitor 2-amino-4-methylpyridine measured after 1 hr; assay type: ADME, organism-based; conditions: in vivo
Muscle tissue [25] = assay: Biodistribution in LPS treated C57BL/6N mouse muscle at 50 uCi/110 uL, iv administered 6 hrs […] LPS challenge measured after 2 hrs post drug dose; assay type: ADME, organism-based; conditions: in vivo; summary of the method: as §2
Muscle tissue [26] = assay: Biodistribution in C57BL/6N mouse muscle at 50 uCi/110 uL, iv after 1 hr; assay type: ADME, organism-based; conditions: in vivo; summary of the method: as §1
Kidney [27] = assay: Biodistribution in LPS treated C57BL/6N mouse kidney at 50 uCi/110 uL, iv administered 6 hrs […] LPS challenge measured after 1 hr post drug dose; assay type: ADME, organism-based; conditions: in vivo; summary of the method: as §3
Kidney [28] = assay: Biodistribution in C57BL/6N mouse kidney at 50 uCi/110 uL, iv after 2 hrs; assay type: ADME, organism-based; conditions: in vivo; summary of the method: as §1
Muscle tissue [29] = assay: Biodistribution in LPS treated C57BL/6N mouse muscle at 50 uCi/110 uL, iv administered 6 hrs […] LPS challenge measured after 30 mins post drug dose; assay type: ADME, organism-based; conditions: in vivo, 0.5 h; summary of the method: as §2
Kidney [30] = assay: Biodistribution in LPS treated C57BL/6N mouse kidney at 50 uCi/110 uL, iv administered 6 hrs […] LPS challenge measured after 2 hrs post drug dose; assay type: ADME, organism-based; conditions: in vivo; summary of the method: as §2
Kidney [31] = assay: Biodistribution in C57BL/6N mouse kidney at 50 uCi/110 uL, iv after 30 mins; assay type: ADME, organism-based; conditions: in vivo, 0.5 h; summary of the method: as §1
Liver [32] = assay: Biodistribution in C57BL/6N mouse liver at 50 uCi/110 uL, iv after 5 mins; assay type: ADME, organism-based; conditions: in vivo; summary of the method: as §1
Lung [33] = assay: Biodistribution in LPS treated C57BL/6N mouse lung at 50 uCi/110 uL, iv administered 6 hrs […] LPS challenge measured after 30 mins post drug dose; assay type: ADME, organism-based; conditions: in vivo, 0.5 h; summary of the method: as §2
Bone [34] = assay: Biodistribution in C57BL/6N mouse bone at 50 uCi/110 uL, iv after 30 mins; assay type: ADME, organism-based, Bone element; conditions: in vivo, 0.5 h; summary of the method: as §1

## Cc1cc(N)nc(CC(C)[18F])c1 (stereo not given)
Lung [1]
  Drug uptake: 0.15 % ID/g
Lung [2]
  Drug uptake: 0.18 % ID/g
Brain [3]
  Drug uptake: 0.11 % ID/g
Kidney [4]
  Drug uptake: 20.6 % ID/g
Liver [5]
  Drug uptake: 10.7 % ID/g
Blood [6]
  Drug uptake: 3.69 % ID/g
Lung [7]
  Drug uptake: 3.33 % ID/g
Liver [8]
  Drug uptake: 0.42 % ID/g
Blood [9]
  Drug uptake: 0.27 % ID/g
Heart [10]
  Drug uptake: 0.6 % ID/g
[11]
  remaining at 0.5 h: 20.2%
Brain [12]
  Drug uptake: 0.07 % ID/g
Blood [13]
  Drug uptake: 2.37 % ID/g
Heart [14]
  Drug uptake: 0.41 % ID/g
Lung [15]
  Drug uptake: 0.31 % ID/g
Brain [16]
  Drug uptake: 0.07 % ID/g
Brain [17]
  Drug uptake: 0.28 % ID/g
Muscle tissue [18]
  Drug uptake: 0.78 % ID/g
Bone [19]
  Drug uptake: 1.59 % ID/g
Bone [20]
  Drug uptake: 5.59 % ID/g
Heart [21]
  Drug uptake: 0.08 % ID/g
Lung [22]
  Drug uptake: 0.73 % ID/g
Kidney [23]
  Drug uptake: 26.7 % ID/g
Bone [24]
  Drug uptake: 4.3 % ID/g
Mus musculus
  Activity: Not Active
Muscle tissue [25]
  Drug uptake: 0.23 % ID/g
Muscle tissue [26]
  Drug uptake: 0.27 % ID/g
Kidney [27]
  Drug uptake: 3.95 % ID/g
Kidney [28]
  Drug uptake: 0.8 % ID/g
Muscle tissue [29]
  Drug uptake: 1.06 % ID/g
Kidney [30]
  Drug uptake: 0.91 % ID/g
Kidney [31]
  Drug uptake: 7.3 % ID/g
Liver [32]
  Drug uptake: 33.2 % ID/g
Lung [33]
  Drug uptake: 1.84 % ID/g
Bone [34]
  Drug uptake: 2.26 % ID/g
